ChEMBL document CHEMBL5506013, “Mitochondria-Selective Dicationic Small-Molecule Ligand Targeting G-Quadruplex Structures for Human Colorectal Cancer Therapy” (J Med Chem, 2024)
The source made the active and inactive calls. The rule behind the calls is not given here.

Experiments:
DNA [1] = experiment: Binding affinity to HP19 DNA (non-G4 DNA) (unknown origin) assessed as dissociation constant measured upto 450 secs by surface plasmon resonance assay; assay type: nucleic-acid assay
Method in brief: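 Surface plasmon resonance in buffer at 25 °C. Four G4-mtDNAs (Mito 78, Mito 55, Mito 29, Mito 0.5-16) and the hairpin HP19 served as substrates. Kd was derived from the sensorgrams.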

[2] = Antiproliferative activity against human BJ cells measured after 48 hrs by MTT assay; assay type: toxicity, cell-based; settings: BJ cells
Method in brief: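 Cells exposed to the ligands for 48 h. Viability was read by MTT, and the IC50 was derived from the response.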

Quadruplex DNA [3] = experiment: Binding affinity to mito 81 G4 DNA (unknown origin) assessed as dissociation constant measured upto 150 secs by isothermal titration calorimetry assay; assay type: nucleic-acid assay
DNA [4] = experiment: Binding affinity to SS19 DNA (non-G4 DNA) (unknown origin) assessed as dissociation constant measured upto 150 secs by isothermal titration calorimetry assay; assay type: nucleic-acid assay
HCT-116 [5] = experiment: Downregulation of ND1 mRNA level in human HCT-116 cells at 0 to 4 uM measured after 48 hrs by qRT-PCR analysis; assay type: functional, cell-based; settings: dose 0-4 µM
HCT-116 [6] = experiment: Downregulation of ND3 protein level in human HCT-116 cells at upto 4 uM incubated for 48 hrs by Western blot analysis; assay type: functional, cell-based
HCT-116 [7] = experiment: Downregulation of ND6 protein level in human HCT-116 cells at upto 4 uM incubated for 48 hrs by Western blot analysis; assay type: functional, cell-based
HCT-116 [8] = experiment: Downregulation of COX1 protein level in human HCT-116 cells at upto 4 uM incubated for 48 hrs by Western blot analysis; assay type: functional, cell-based
HCT-116 [9] = experiment: Downregulation of CYTB protein level in human HCT-116 cells at upto 4 uM incubated for 48 hrs by Western blot analysis; assay type: functional, cell-based
HCT-116 [10] = experiment: Downregulation of mitochondrial respiratory chain complex II level in human HCT-116 cells at upto 4 uM measured after 48 hrs by Western blot analysis; assay type: functional, cell-based
HCT-116 [11] = experiment: Induction of ROS production in human HCT-116 cells assessed as upregulation of ROS level measured after 48 hrs by mito-sox staining based analysis; assay type: functional, cell-based; settings: dose <= 4.0 µM
HCT-116 [12] = experiment: Induction of mitochondrial dysfunction in human HCT-116 cells assessed as decrease in extracellular acidification rate at upto 4 uM incubated for 3 hrs by Seahorse XFe24 analyzer; assay type: functional, cell-based
Method in brief: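 Seahorse Mito-stress and glycolysis stress tests on HCT116 cells treated with ligand for 3 h. Oxygen consumption rate and extracellular acidification rate recorded.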

HCT-116 [13] = experiment: Induction of DNA damage in human HCT-116 assessed as increase in tail length at upto 4 uM incubated for 72 hrs by comet assay; assay type: functional, cell-based
Method in brief: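 HCT116 cells exposed to ligand at 0-4 uM for 72 h. DNA damage assessed by comet assay with DAPI staining (excitation 405 nm), imaged at 200x, tail length measured.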

HCT-116 [14] = experiment: Induction of DNA damage in human HCT-116 assessed as increase in tail length at upto 4 uM incubated for 72 hrs in presence of MitoTEMPO by comet assay; assay type: functional, cell-based
Quadruplex DNA [15] = experiment: Binding affinity to mito 78 G4 DNA (unknown origin) assessed as increase in fluorescence intensity by fluorescence spectrophotometric analysis; assay type: nucleic-acid assay
Method in brief: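 Fluorescence titration in buffer. Ligand at 5 uM mixed with 20 uM pre-annealed DNA (95 °C for 10 min, slow cooling). Emission collected at 550-800 nm and monitored at 650 nm. Result reported as fold enhancement F/F0 over ligand alone.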

Quadruplex DNA [16] = experiment: Binding affinity to Mito 81 G4 DNA (unknown origin) assessed as increase in CD signal at 5 uM at 265 nM by circular dichroism spectroscopic analysis; assay type: nucleic-acid assay
Quadruplex DNA [17] = experiment: Binding affinity to Mito 55 G4 DNA (unknown origin) assessed as change in melting temperature at 5 uM by circular dichroism spectroscopic analysis; assay type: nucleic-acid assay
DNA [18] = experiment: Binding affinity to HP19 DNA (non-G4 DNA) (unknown origin) assessed as change in melting temperature at 5 uM by circular dichroism spectroscopic analysis; assay type: nucleic-acid assay
[19] = Drug localization in human HCT-116 cells by measuring red foci at 4 uM incubated for 1 hr in presence of DMOG by hoechst33342 staining based analysis; assay type: ADME, cell-based; settings: hct-116, 1 h
Method in brief: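 Pretreatment of live HCT116 cells: FCCP 1 uM for 20 min, cyclosporin A 1 uM for 24 h, DMOG 100 uM for 24 h, or MitoPDS at several concentrations for 3 h (applied after dye loading). Cells loaded with ligand 4 uM (excitation 488 nm) for 1 h and Hoechst33342 1 uM for 30 min. Red foci counted by confocal imaging in 100 cells. Mean ± SEM, t test.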

HCT-116 [20] = experiment: Downregulation of lamin B1 level in human HCT-116 cells measured after 72 hrs by Western blot analysis; assay type: functional, cell-based; settings: dose <= 4.0 µM
Method in brief: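 HCT116 cells treated with ligand at 0-4 uM for 72 h. Lamin B1 and Ki67 imaged by immunofluorescence (excitation 635 nm), or lamin B1 probed on Western blot with β-actin as loading control.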

HCT-116 [21] = experiment: Upregulation of p21 level in human HCT-116 cells at upto 4 uM measured after 72 hrs by Western blot analysis; assay type: functional, cell-based
Method in brief: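 HCT116 cells exposed to the ligand at 0–4 µM for 72 h. Lysates were immunoblotted for p21 together with Lamin B1, p53, p16 and γ-H2A.x, with β-actin as the loading reference.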

HCT-116 [22] = experiment: Induction of cell cycle arrest in human HCT-116 cells assessed as accumulation of cells at G0/G1 phase measured after 72 hrs by PI staining based flow cytometry analysis; assay type: functional; settings: dose 1-4 µM
Method in brief: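 HCT116 cells treated at 0-4 uM for 72 h. Cell-cycle distribution measured by flow cytometry and G0/G1 percentage recorded.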

HCT-116 [23] = experiment: Inhibition of cell proliferation in human HCT-116 cells at 4 uM measured after 7 days by colony formation assay relative to control; assay type: functional; settings: HCT-116, 168 h, time 7 day
Method in brief: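 Colony formation: HCT116 cells treated for 7 days at 0, 1, 2 or 4 uM, colonies counted and quantified; mean ± SD.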

[24] = Toxicity in BALB/c nude mouse assessed as change in neutrophil count at 5 mg/kg, iv administered every two days for 16 days; assay type: organism-based; settings: in vivo, 384 h, time 16 day
Method in brief: (§1)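 HCT116 xenograft-bearing male Balb/c nude mice (6/group) dosed iv at 5 mg/kg every two days or with PBS. Whole blood collected at sacrifice on day 16 for hematology parameters.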

[25] = Toxicity in BALB/c nude mouse assessed as change in red blood cell count at 5 mg/kg, iv administered every two days for 16 days; assay type: organism-based; settings: in vivo, 384 h, time 16 day; method in brief: as §1
[26] = Toxicity in BALB/c nude mouse assessed as change in mean red blood cell volume at 5 mg/kg, iv administered every two days for 16 days; assay type: organism-based; settings: in vivo, 384 h, time 16 day; method in brief: as §1
[27] = Toxicity in BALB/c nude mouse assessed as effect on spleen at 5 mg/kg, iv measured after 16 hrs post injection by H and E staining based analysis; assay type: organism-based; settings: in vivo
[28] = Toxicity in BALB/c nude mouse assessed as effect on kidney at 5 mg/kg, iv measured after 16 hrs post injection by H and E staining based analysis; assay type: organism-based; settings: in vivo
[29] = Drug localization in human HCT-116 cells overexpressing twinkle helicase by measuring red foci at 4 uM incubated for 1 hr by hoechst33342 staining based analysis; assay type: ADME, cell-based; settings: hct-116, 1 h

Kd (DNA [1]): > 2000 nM
Kd (Quadruplex DNA [3]): 60 nM
Kd (DNA [4]): > 4700 nM
Activity (Quadruplex DNA [15]): Active
Activity (Quadruplex DNA [16]): Active
ΔTm (Quadruplex DNA [17]): 3.6 °C
ΔTm (DNA [18]): 0.5 °C
Drug uptake [19]: Not Active
Drug uptake [29]: Active
Structure (SMILES): C(=C\c1ccc2ccccc2[n+]1CCCCCCCC[n+]1c(/C=C/c2ccc(N3CCCCC3)cc2)ccc2ccccc21)/c1ccc(N2CCCCC2)cc1.[I-].[I-]
IC50 at 48 h [2]: > 40000 nM
Activity (HCT-116 [5]): Active
Activity (HCT-116 [6]): Active
Activity (HCT-116 [7]): Active
Activity (HCT-116 [8]): Active
Activity (HCT-116 [9]): Active
Activity (HCT-116 [10]): Active
Activity (HCT-116 [11]): Dose-Dependent Effect
Activity (HCT-116 [12]): Active
Activity (HCT-116 [13]): Active
Activity (HCT-116 [14]): inactive
Activity (HCT-116 [20]): Dose-Dependent Effect
Activity (HCT-116 [21]): Active
Activity (HCT-116 [22]): Dose-Dependent Effect
inhibition at 4 µM (HCT-116 [23]): 100%
Activity [24]: Non-Toxic
Activity [25]: Non-Toxic
Activity [26]: Non-Toxic
Activity [27]: Non-Toxic
Activity [28]: Non-Toxic
